Compound activity as filed in PubChem.
Only some compounds are listed: those with a hit (about 2.2% of all), similar ones and a draw of the others.
FXN GAA850 act = increases GAA850 frataxin promoter reporter activity | HEK293 lucGAA850 FXN promoter luciferase reporter, 24 h; percent of 10 µM SAHA response | activation, % at 6 µM | hit rate 0.56% among 360,000 | AID 540364;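 active = activation above the average of all compounds screened plus 3 SD, cutoff fixed separately per campaign, cut at about 7.5% in these data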;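 also: 0% = DMSO wells and 100% = 10 µM SAHA wells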
GalR3 antag = human GalR3 antagonism; O60755; HEK293 GalR3-CNG cAMP membrane potential fluorescence; galR3 body fused to GalR1 C-terminus; inhibition, % at 3 µM; hit rate 0.44% among 360,000; AID 651719;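 active = inhibition above the screen-wide average plus 3 SD, cut at about 13% in these data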;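 also: forskolin and galanin both at EC90 stimulate the cells; cAMP rise reported by CNG channel membrane potential dye signal; 0% = forskolin plus galanin with DMSO and 100% = forskolin alone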
Target sequence (O60755 1-299 limits assumed): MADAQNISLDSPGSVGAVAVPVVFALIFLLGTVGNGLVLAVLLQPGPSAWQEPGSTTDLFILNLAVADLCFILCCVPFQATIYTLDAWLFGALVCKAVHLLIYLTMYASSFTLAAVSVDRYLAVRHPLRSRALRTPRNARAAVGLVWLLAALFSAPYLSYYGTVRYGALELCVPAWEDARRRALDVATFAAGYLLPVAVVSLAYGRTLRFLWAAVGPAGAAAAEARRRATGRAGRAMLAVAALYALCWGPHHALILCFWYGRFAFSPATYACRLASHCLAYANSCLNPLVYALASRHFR
HIV Env fusion = inhibitors of HIV Env-mediated cell fusion. HeLa-JRFL Env/CEM21 cell fusion, luciferase. inhibition, % at 12.3 µM. hit rate 1.1% among 360,000. AID 651610;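 active = mean replicate inhibition score of at least 50 and every replicate individually at or above 50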;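 also: 0% = plate neutral controls and 100% = maraviroc near 300 nM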
V-ATPase pHluor = alters yeast V-ATPase proton transport; S. cerevisiae, pHLuorin cytosolic pH fluorescence; response, % at 10 µM; hit rate 0.37% among 350,000; in the data active = response mostly above about 7.3%, no sharp cut-off; inactive = mostly below about 5.4%; also: actives read high
NR2E3 ag-1 = agonists of human nuclear receptor NR2E3; Q9Y5X4; GST-NR2E3/biotin-RetCOR TR-FRET, 1536-well; inhibition of corepressor binding, % at 4.78 µM; hit rate 0.12% among 320,000; AID 2300;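 active = percent inhibition above the cutoff of mean plus 3 SD of all tested compounds, set per screening campaign, cut at about 20% in these data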;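 also: 0% = DMSO wells and 100% = biotin wells as full block of FRET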
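Test system: GST-NR2E3 and biotin-RetCOR proteins | Quantity: 1.35 nM GST-tagged NR2E3 final | Medium: Tris pH 7.5 | Also added: 7 nM biotin-RetCOR | Dosing: Compound at 4.8 µM, single dose | Timing: 5 h at 4 °C | Detection: Time-resolved FRET | Read-out basis: Percent inhibition | Benchmarks: Biotin wells as high control, 0.6% DMSO wells as low control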
NR2E3 ag-2 = agonists of human NR2E3 nuclear receptor; CHO-S Gal4-NCOR/VP16-NR2E3 two-hybrid, luciferase; inhibition of corepressor binding, % at 3.98 µM; hit rate 0.35% among 360,000;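 active = inhibition above the mean of all tested compounds plus 3 SD, cut at about 70% in these data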;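 also: 0% = DMSO with NR2E3 transfected cells and 100% = cells lacking NR2E3 construct; higher means lower luciferase signal from less NR2E3 corepressor binding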
NR2E3 ag confirm = confirmation of human NR2E3 agonists; hit rate 51% among 2,300; AID 624378; CHO-S mammalian two-hybrid NR2E3-NCOR, luciferase luminescence; shares compounds with NR2E3 ag-2; inhibition, % at 3.98 µM;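 active = average inhibition above a cutoff equal to the mean inhibition of all tested compounds plus one SD, cut at about 70% in these data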;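 also: 0% = DMSO in NR2E3 cells and 100% = DMSO in cells lacking NR2E3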
VP16 counter = GAL4-VP16 reporter inhibition in NR2E3 agonist counterscreen | shares compounds with NR2E3 ag-2 | CHO-S GAL4-VP16 luciferase reporter, luminescence | inhibition, % at 3.98 µM | hit rate 29% among 2,300 | AID 624379;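 active = mean inhibition above a cutoff equal to the average over all tested compounds plus one standard deviation, cut at about 70% in these data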;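 also: luciferase from a UAS reporter driven by GAL4-VP16 transactivation; 0% = DMSO with VP16-transfected cells and 100% = DMSO with cells lacking VP16; higher means less reporter light so more repression of VP16 activity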
* = called active by the depositor; [ ] = remark or other dose.

Screening COCCNC(=S)N/N=C(\C)c1ccccc1O returned FXN GAA850 act 0, GalR3 antag -1, HIV Env fusion -4, V-ATPase pHluor 0, NR2E3 ag-1 0, NR2E3 ag-2 66, NR2E3 ag confirm -73 and VP16 counter -50.
For O=C(C1CC1)N1CCc2cc(S(=O)(=O)NCCCN3CCCCC3)ccc21 the results were FXN GAA850 act -1, GalR3 antag 2, HIV Env fusion 10, V-ATPase pHluor 0, NR2E3 ag-1 -3 and NR2E3 ag-2 -5.
CCOC(=O)C1CCN(C(=O)C2CCCN(S(=O)(=O)c3ccc(OCC)c(Cl)c3)C2)CC1 (stereo not given) was read as FXN GAA850 act -1, GalR3 antag -5, V-ATPase pHluor 5, NR2E3 ag-1 -2, NR2E3 ag-2 70, NR2E3 ag confirm 21 and VP16 counter 51.
COc1cccc2c1OC[C@@H](CO)[C@H]2N(C)C(=O)Nc1ccc(Cl)cc1Cl was read as FXN GAA850 act -2, GalR3 antag -4, HIV Env fusion inconclusive, V-ATPase pHluor -2, NR2E3 ag-1 3, NR2E3 ag-2 49, NR2E3 ag confirm 11 and VP16 counter 30.
`O=S(=O)(Nc1ccc2c(c1)OCCO2)c1cccc2nsnc12` gave FXN GAA850 act -10, GalR3 antag -7, V-ATPase pHluor -3, NR2E3 ag-1 5, NR2E3 ag-2 52, NR2E3 ag confirm -2 and VP16 counter -7.
`Cc1ccc(-n2nnnc2SCn2nnc3ccccc3c2=O)c(C)c1` gave FXN GAA850 act -2, GalR3 antag -7, HIV Env fusion 75*, V-ATPase pHluor -1, NR2E3 ag-1 0, NR2E3 ag-2 92*, NR2E3 ag confirm 89* and VP16 counter 72*.
CC(=O)c1ccc(NC(=O)c2cc(S(=O)(=O)N3CCOCC3)ccc2C)cc1 was read as FXN GAA850 act 2, GalR3 antag -3, HIV Env fusion -6, V-ATPase pHluor -4, NR2E3 ag-1 1 and NR2E3 ag-2 -1.
`COCCNC(=S)N/N=C/c1ccccc1C(=O)O` gave FXN GAA850 act 0, GalR3 antag 0, HIV Env fusion 5, V-ATPase pHluor -1, NR2E3 ag-1 1 and NR2E3 ag-2 13.
Screening COc1cc(C2CC(=O)c3c([nH]c(C(=O)OCCOC(C)C)c3C)C2)cc(OC)c1OC (stereo not given) returned FXN GAA850 act -2, GalR3 antag 2, HIV Env fusion 55*, V-ATPase pHluor -1, NR2E3 ag-1 3, NR2E3 ag-2 53, NR2E3 ag confirm 53 and VP16 counter 56.
Cc1noc(C)c1S(=O)(=O)Nc1ccc2c(c1)CC(=O)N([C@H](C)CO)C[C@@H](C)[C@H](CN(C)CC1CCCCC1)O2 was read as HIV Env fusion 22[16.7 µM].
`COC(=O)c1c(NC(=O)c2ccco2)sc(C)c1C` gave FXN GAA850 act 1, GalR3 antag -6, HIV Env fusion -12, V-ATPase pHluor -1, NR2E3 ag-1 4 and NR2E3 ag-2 11.
O=C(c1cc(S(=O)(=O)N2CCOCC2)ccc1Cl)N1CCC(Cc2ccccc2)CC1 was read as FXN GAA850 act 1, GalR3 antag -3, HIV Env fusion -7, V-ATPase pHluor 4, NR2E3 ag-1 -2, NR2E3 ag-2 57, NR2E3 ag confirm 27 and VP16 counter 7.
For COc1ccccc1C(=O)Nc1nc(-c2ccc(S(=O)(=O)N3CCOCC3)cc2)cs1 the results were FXN GAA850 act -14, GalR3 antag 94*, HIV Env fusion 96*, V-ATPase pHluor 3, NR2E3 ag-1 -2, NR2E3 ag-2 92*, NR2E3 ag confirm 89* and VP16 counter 63.
COc1ccccc1N=c1scc(-c2ccc3c(c2)NC(=O)CO3)n1CC1CCCO1 (stereo not given) was read as FXN GAA850 act -2, GalR3 antag 0, V-ATPase pHluor 0, NR2E3 ag-1 -2 and NR2E3 ag-2 -5.
CC(=O)N1[C@@H]2c3ccc(-c4cccnc4)c(=O)n3C[C@H]1[C@H](CO)[C@H]2C(=O)N1CCc2ccccc2C1 was read as HIV Env fusion 6[16.7 µM].
